Data from ChEMBL document CHEMBL1122973, “Synthesis and platelet aggregation inhibitory activity of 4,5-bis(substituted)-1,2,3-thiadiazoles” (J Med Chem, 1985).
≈ marks a conversion by molar mass, not a printed value.

Tests used:
Format in all cases: functional
Homo sapiens [1] = species on record: Homo sapiens; assay: In vitro inhibition of collagen-induced platelet aggregation in human platelet-rich plasma (PRP)
How it was run: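 Citrated human blood spun at 200g, 10 min, 10 °C to give PRP. A further spin at 2000g, 10 min, 10 °C gave PPP, used to adjust the platelet count to 3×10^5/mm³. Collagen triggered aggregation. Approximate IC50 was read from 1/2 log steps of drug concentration. Flurbiprofen served as internal standard for day-to-day variation in platelet sensitivity.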

Homo sapiens [2] = species on record: Homo sapiens; assay: Potency relative to flurbiprofen in inhibiting collagen-induced platelet aggregation in human platelet-rich plasma (PRP)
How it was run: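 Ratio of activity to flurbiprofen, the internal standard run alongside each day. The IC50 was approximate, from 1/2 log concentration intervals, for collagen-induced aggregation in human PRP. PRP came from citrated blood (200g, 10 min, 10 °C), with platelets adjusted to 3×10^5/mm³ using autologous PPP (2000g, 10 min, 10 °C).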

Homo sapiens [3] = species on record: Homo sapiens; assay: Percent inhibition of collagen-induced Platelet aggregation in human platelet-rich plasma (PRP) at a concentration of 0.001 ug/mL
Homo sapiens [4] = species on record: Homo sapiens; assay: Percent inhibition of collagen-induced Platelet aggregation in human platelet-rich plasma (PRP) at a concentration of 0.032 ug/mL
Homo sapiens [5] = species on record: Homo sapiens; assay: Percent inhibition of collagen-induced Platelet aggregation in human platelet-rich plasma (PRP) at a concentration of 0.01 ug/mL

Row | Structure (SMILES) | IC50 (Homo sapiens [1]) [µg/mL] | Relative potency (Homo sapiens [2]) | inhibition at 0.001 µg/mL (Homo sapiens [3]) [%] | inhibition at 0.032 µg/mL (Homo sapiens [4]) [%] | inhibition at 0.01 µg/mL (Homo sapiens [5]) [%]
1 | Cl.Cl.Nc1ccc(-c2nnsc2-c2ccc(N)cc2)cc1 | 3.2 | 0.03 | – | – | –
2 | CN(C)c1ccc(-c2nnsc2-c2ccc(N(C)C)cc2)cc1 | 0.01 (≈ 0.0308 µM) | 10 | – | – | –
3 | COc1ccc(-c2snnc2-c2ccc(OC)cc2OC)cc1 | 0.032 (≈ 0.0974 µM) | 3.1 | – | – | –
4 | Oc1ccc(-c2nnsc2-c2ccc(O)cc2)cc1 | 3.2 (≈ 11.8 µM) | 0.03 | – | – | –
5 | c1ccc(-c2nnsc2-c2ccc3c(c2)OCO3)cc1 | 3.2 (≈ 11.3 µM) | 0.03 | – | – | –
6 | c1csc(-c2nnsc2-c2cccs2)c1 | 3.2 (≈ 12.8 µM) | 0.03 | – | – | –
7 | COc1ccc(-c2nnsc2-c2ccccc2)cc1 | 0.01 (≈ 0.0373 µM) | 10 | – | – | –
8 | COc1ccc(-c2snnc2-c2ccco2)cc1 | 0.032 (≈ 0.124 µM) | 3.1 | – | – | –
9 | COc1ccc(-c2csnn2)cc1 | 3.2 (≈ 16.6 µM) | 0.03 | – | – | –
10 | COc1ccc(-c2snnc2-c2ccccc2)cc1 | 0.003 (≈ 0.0112 µM) | 31.3 | 32.4 | 50 | 56.8
11 | COc1ccc(-c2nnsc2-c2ccc(OC)cc2)cc1 | 0.001 (≈ 0.00335 µM) | 100 | 32.4 | 55.4 | 90
12 | CCNc1ccc(-c2nnsc2-c2ccc(NCC)cc2)cc1 | 3.2 (≈ 9.86 µM) | 0.03 | – | – | –
13 | c1ccc(-c2csnn2)cc1 | 3.2 (≈ 19.7 µM) | 0.03 | – | – | –
14 | COc1ccc(-c2snnc2-c2ccc(SC)cc2)cc1 | 0.032 (≈ 0.102 µM) | 3.1 | – | – | –
15 | COc1ccc(-c2nnsc2-c2cccs2)cc1 | 1 (≈ 3.64 µM) | 0.1 | – | – | –
16 | c1ccc(-c2nnsc2-c2ccccc2)cc1 | 3.2 (≈ 13.4 µM) | 0.03 | – | – | –
17 | c1ccc(-c2cnns2)cc1 | 3.2 (≈ 19.7 µM) | 0.03 | – | – | –
18 | CC(=O)Oc1ccccc1C(=O)O [ASPIRIN] | – | 0.01 | – | – | –
